Test [1] has as its system Mus musculus. The test can be described thus: Anticonvulsant activity by using a standard maximal electroshock test (MES) in mice, by intraperitoneal administration of the compound; Range 50-100 mg/kg. The format is functional. The following applies: ip. In short, it runs like this:
(§1)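 Supramaximal electroshock: 50-mA current (60 Hz, 0.20 s) via corneal electrodes induced hind-limb tonic extension; inhibition of this component scored as activity. Mice dosed ip and/or po in aqueous solution or suspension (ca. 0.1% Tween 80, distilled water). Tested at 30, 60, 120 and 240 min (sometimes 45 min); ten mice per time point.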

Test [2] has as its system Mus musculus. The test can be described thus: Anticonvulsant activity following p.o. administration by standard maximal electroshock test in mice. Particulars: po. The format is functional. In short, it runs like this: as §1
A general note: Protection in the maximal electroshock model is a classic sign of anticonvulsant action.

For test [3], the system named is Mus musculus. In words: Percentage block of the hind-limb tonic-extensor seizure was determined after application of an electric shock to mice for 60 min followed by 100 mg/kg intraperitoneal dose. It is filed as functional. An outline of the steps: as §1
In test [4] the test system is Mus musculus. The test can be described thus: Percentage block of the hind-limb tonic-extensor seizure was determined after application of an electric shock to mice for 120 min followed by 100 mg/kg intraperitoneal dose. The format is functional. In short, it runs like this:
as §1

Test [5] relates to Mus musculus. In words: Percentage block of the hind-limb tonic-extensor seizure was determined after application of an electric shock to mice for 120 min followed by 200 mg/kg peroral dose. Particulars: route oral. It is filed as functional. An outline of the steps:
as §1

Test [6] deals with Mus musculus. In words: Percentage block of the hind-limb tonic-extensor seizure was determined after application of an electric shock to mice for 30 min followed by 100 mg/kg intraperitoneal dose. The format is functional. An outline of the steps:
as §1

Test [7] deals with Mus musculus. In words: Percentage block of the hind-limb tonic-extensor seizure was determined after application of an electric shock to mice for 30 min followed by 200 mg/kg peroral dose. The following applies: route oral. It is filed as functional. An outline of the steps: as §1
Test [8] has as its system Mus musculus. In words: Percentage block of the hind-limb tonic-extensor seizure was determined after application of an electric shock to mice for 240 min followed by 100 mg/kg intraperitoneal dose. It is filed as functional. An outline of the steps:
as §1

Test [9] concerns Mus musculus. The test can be described thus: Percentage block of the hind-limb tonic-extensor seizure was determined after application of an electric shock to mice for 240 min followed by 200 mg/kg peroral dose. It is filed as functional. Particulars: route oral. In short, it runs like this:
as §1

Test [10] concerns Mus musculus. The test can be described thus: Percentage block of the hind-limb tonic-extensor seizure was determined after application of an electric shock to mice for 60 min followed by 200 mg/kg peroral dose. Particulars: route oral. It is filed as functional. In short, it runs like this:
(§2)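 Mouse MES test: supramaximal seizure from a 50-mA current (60 Hz, 0.20-s) through corneal electrodes. […] Ten mice per time point. Compound given in aqueous solution or in suspension in ca. 0.1% Tween 80 and distilled water. Free food and water except during testing.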

Test [11] has as its system Mus musculus. The test can be described thus: Anticonvulsant activity by using a standard maximal electroshock test (MES) in mice, by 100 mg/kg intraperitoneal administration of the compound; I =inactive. It is filed as functional, organism-based. On the set-up: dose 100 mg/kg. In short, it runs like this: as §1
The subject of test [12] is Mus musculus. The test can be described thus: Anticonvulsant activity by using a standard maximal electroshock test (MEST) in mice, by 100 mg/kg intraperitoneal administration of the compound; I=inactive. The format is functional, organism-based. On the set-up: dose 100 mg/kg. An outline of the steps:
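Threshold electroshock: 8-mA current (60 Hz, 0.25 s) via ear-clip electrodes, the CS97 in these mice, induced hind-limb tonic extension; inhibition scored as activity. Mice given drug intraperitoneally in aqueous solution or suspension (ca. 0.1% Tween 80, distilled water). Tested at 30 min, sometimes also 240 min; ten mice per time point.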

Test [13] deals with Mus musculus. In words: Anticonvulsant activity by using a standard maximal electroshock test (MES) in mice by intraperitoneal administration of the compound. The format is functional. The following applies: ip. In short, it runs like this:
as §1

Test [14] concerns Mus musculus. In words: Percentage block of the hind-limb tonic-extensor seizure was determined after application of an electric shock to mice for 30 min followed by 50 mg/kg intraperitoneal dose. The format is functional. In short, it runs like this: as §1
Test [15] deals with Mus musculus. In words: LD50 of compound after ip administration after 24 hrs was determined. It is filed as functional.
Test [16] relates to Mus musculus. The test can be described thus: Percentage block of the hind-limb tonic-extensor seizure was determined after application of an electric shock to mice for 60 min followed by 50 mg/kg intraperitoneal dose. The format is functional. In short, it runs like this: as §2
The test system of test [17] is Mus musculus. In words: Percentage block of the hind-limb tonic-extensor seizure was determined after application of an electric shock to mice for 120 min followed by 100 mg/kg peroral dose. Particulars: route oral. The format is functional. An outline of the steps: as §1
For test [18], the system named is Mus musculus. In words: Percentage block of the hind-limb tonic-extensor seizure was determined after application of an electric shock to mice for 30 min followed by 100 mg/kg peroral dose. Particulars: route oral. The format is functional. In short, it runs like this:
as §1

For test [19], the system named is Mus musculus. In words: Percentage block of the hind-limb tonic-extensor seizure was determined after application of an electric shock to mice for 120 min followed by 50 mg/kg intraperitoneal dose. It is filed as functional. An outline of the steps: as §1
Test [20] deals with Mus musculus. In words: Percentage block of the hind-limb tonic-extensor seizure was determined after application of an electric shock to mice for 240 min followed by 100 mg/kg peroral dose. It is filed as functional. The following applies: route oral. An outline of the steps:
as §1

The subject of test [21] is Mus musculus. In words: Percentage block of the hind-limb tonic-extensor seizure was determined after application of an electric shock to mice for 240 min followed by 50 mg/kg intraperitoneal dose. It is filed as functional. In short, it runs like this: as §1
The subject of test [22] is Mus musculus. In words: Neurotoxic dose ED50 after po administration in mice at 1 hrs was determined. It is filed as functional. In short, it runs like this:
(§3)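 Neurotoxicity measured in mice with the rotoreel test after oral dosing. TD50 is the neurotoxic dose ED50, read at 1 h (peak time for TD50) and at 4 h (approximate peak time for the MES ED50). Compound was given as an aqueous solution or as a suspension in about 0.1% Tween 80 in distilled water. Animals had free access to food and water except during testing.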

Test [23] has as its system Mus musculus. The test can be described thus: Percentage block of the hind-limb tonic-extensor seizure was determined after application of an electric shock to mice for 60 min followed by 100 mg/kg peroral dose. Particulars: route oral. It is filed as functional. In short, it runs like this: as §2
Test [24] concerns Mus musculus. The test can be described thus: Neurotoxic dose ED50 after po administration in mice at 4 hrs was determined. It is filed as functional. In short, it runs like this:
as §3

The source made the active and inactive calls. Some results are limits rather than exact numbers.

With `CNS(=O)(=O)OC[C@@]12OC[C@H]3OC(C)(C)OC3C1OC(C)(C)O2` (stereo not given in full), the 50% effective dose (ED50) in the test with Mus musculus [1] is 50 mg/kg; with Mus musculus [2] it was 200 mg/kg. Further, the Block in the test on Mus musculus [3] worked out at 90%; in the test with Mus musculus [4], 80%; with Mus musculus [5], 100%; with Mus musculus [6] it was 30%; in the test with Mus musculus [7], 20%; in the test with Mus musculus [8] it was 30%. In addition, the Block was 100% with Mus musculus [9] and 70% in the test with Mus musculus [10].

For `CC1(C)OC2C(OS(N)(=O)=O)C3(COC(C)(C)O3)OC[C@H]2O1` (stereo not given in full), the ED50 result with Mus musculus [11] is “inactive”.

Regarding `CC1(C)OC2C3OC(C)(C)O[C@]3(COC(N)=O)OC[C@H]2O1` (stereo not given in full), the ED50 result in the test with Mus musculus [12] is “inactive”.

For `CC1(C)O[C@@H]2[C@@H](CO[C@@]3(COS(N)(=O)=O)OC(C)(C)O[C@@H]23)O1` [TOPIRAMATE], the values for the 50% effective dose (ED50) in the test with Mus musculus [13] and with Mus musculus [2] were 64 mg/kg and 61 mg/kg, respectively. Also, the Block in the test with Mus musculus [14] is reported as 20%; in the test on Mus musculus [16], 60%; with Mus musculus [17] it was 80%; in the test with Mus musculus [18], 40%; in the test with Mus musculus [19] it was 70%; in the test with Mus musculus [20] it was 100%. Also, the Block with Mus musculus [21] was found to be 50%; in the test with Mus musculus [23], 80%. In the test with Mus musculus [15], this molecule showed an LD50 greater than 1000 mg/kg. The TD50 worked out at 407 mg/kg in the test on Mus musculus [22] and 1100 mg/kg with Mus musculus [24].

For orientation: ED50 means the dose at which the effect has come halfway, by size or by number of responders. In general, LD50 refers to the dose at which mortality reaches 50%. Low readings indicate a more toxic substance, high ones a less toxic substance. Broadly, the TD50 is the dose at which the toxic effect under study appears in half of the subjects. Low values mean greater toxicity, high ones lower toxicity.

These data come from ChEMBL document CHEMBL1123867, “Anticonvulsant O-alkyl sulfamates. 2,3:4,5-Bis-O-(1-methylethylidene)-beta-D-fructopyranose sulfamate and related compounds” (1987).
